Published values collected from several papers.
Protocols differ between the studies behind these lines.
Target: Phosphatidylinositol 5-phosphate 4-kinase type-2 beta (PIP4K2B, Homo sapiens, UniProt P78356)
One construct used (P78356 1-416): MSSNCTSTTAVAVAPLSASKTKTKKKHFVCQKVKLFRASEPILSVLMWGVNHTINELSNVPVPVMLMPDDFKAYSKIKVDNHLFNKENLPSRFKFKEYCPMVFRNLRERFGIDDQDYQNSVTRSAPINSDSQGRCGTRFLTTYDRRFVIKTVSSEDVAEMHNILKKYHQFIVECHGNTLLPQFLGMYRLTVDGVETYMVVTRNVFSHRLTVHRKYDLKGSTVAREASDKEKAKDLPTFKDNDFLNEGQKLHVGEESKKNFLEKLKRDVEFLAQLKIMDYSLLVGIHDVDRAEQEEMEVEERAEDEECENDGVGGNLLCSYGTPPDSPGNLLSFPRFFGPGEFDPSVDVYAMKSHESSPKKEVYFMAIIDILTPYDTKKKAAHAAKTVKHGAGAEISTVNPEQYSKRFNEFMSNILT

SMILES	read-out	method	concentration	remaining binding [%]
N[C@@H]1CCN(c2nccc(-c3cnn4ncccc34)n2)C1	binding		1 µM	100
CNCc1ccccc1-c1csc([C@H](C)Nc2nc(C)nc3cc(OC)c(OC)cc23)c1	cell-free assay	competition with immobilised ligand	1 µM	100
Cc1cnc(Nc2ccc(C(=O)N3CCC(N4CCCC4)CC3)cc2)nc1-c1cc2ccccc2s1	binding	competition with immobilised ligand	1 µM	8.8
Cc1cnn2ncc(-c3ccnc(N(C)C)n3)c2c1	binding		1 µM	47
CCOCCn1cc(C(=O)Nc2ccc(-n3nc(-c4cccnc4)cc3C(F)(F)F)cn2)ccc1=O	cell-free assay	competition with immobilised ligand	1 µM	68
CCN1CCN(Cc2ccc(C(=O)Nc3ccc(C)c(Oc4ccc5c(c4)CC(=O)N5)c3)cc2C(F)(F)F)CC1	binding	competition with immobilised ligand	1 µM	100
CNC(=O)[C@@H]1CC[C@@H](n2c(-c3ccc4cnccc4c3)nc3ccc(C(=O)NCc4cccc(C(N)=O)c4)cc32)C1	binding	competition with immobilised ligand	1 µM	99
COc1cc(Nc2nccc(-c3cnn4nc(OC)ccc34)n2)cc(C(F)(F)F)c1	binding	competition with immobilised ligand	1 µM	50
CN(C)c1ncc(F)c(-c2cnn3ncccc23)n1	binding		1 µM	100
C=CC(=O)N1CCC(C(=O)NCC(=O)N2CCN(c3nc(-c4cnc(N)nc4C(F)F)nc(N4CCOCC4)n3)CC2)CC1	binding	competition with immobilised ligand	1 µM	99
CN(c1nccc(-c2cnn3ncccc23)n1)C1CC1	binding		1 µM	65
Cn1nc(C(F)(F)F)cc1-c1cnc(N2CCc3cc(S(=O)(=O)Nc4c(F)cc(Cl)cc4F)cc(N4CCCC4=O)c32)nc1	cell-free assay	competition with immobilised ligand	1 µM	100
CC1CCCN1c1nccc(-c2cnn3ncccc23)n1 (centres unmarked)	binding		1 µM	100
O=C(NCCCN1CCOCC1)c1ccc(Nc2ncc(Cl)c(-c3ccc(Cl)s3)n2)cc1	binding	competition with immobilised ligand	1 µM	4.2
COc1ccc2c(c1)O[C@H](c1ccc(OC)c(OC)c1)C[C@@H]2NC(=O)C1(c2ccc3c(c2)OC(F)(F)O3)CC1	cell-free assay	competition with immobilised ligand	1 µM	80
C[C@@H]1CCN(c2nccc(-c3cnn4ncccc34)n2)C1	binding		1 µM	100
O=C(N[C@H]1CCCCC/C=C\C2C[C@@]2(C(=O)O)NC(=O)[C@@H]2C[C@@H](Oc3ccncc3)CN2C1=O)OC1CCCC1 (some centres unmarked)	binding	competition with immobilised ligand	1 µM	100
O=C(c1ccc(Nc2ncc(Cl)c(-c3cc4ccccc4s3)n2)cc1)N1CCC(N2CCCC2)CC1	binding	competition with immobilised ligand	1 µM	7.1
FC(F)(F)Oc1cccc(-c2cnc3ccc(-c4ccncc4)nn23)c1	cell-free assay	competition with immobilised ligand	5 µM	100
C[C@H](c1ccnc(Nc2nc3ccc(-c4cc(N(C)C)ncn4)cc3[nH]2)c1)N1CCN(C(=O)CC(F)(F)F)CC1	cell-free assay	competition with immobilised ligand	0.1 µM	75
O=C(NCC1CCOCC1)c1n[nH]cc1NC(=O)c1c(F)cccc1F	binding	competition with immobilised ligand	1 µM	100
Cc1c(NC(=O)c2cc(C(N)=O)nc3cc(F)ccc23)c(C(F)(F)F)nn1Cc1ccc(C#N)cc1	cell-free assay	competition with immobilised ligand	1 µM	88
COc1cnc(Nc2cccc(S(N)(=O)=O)c2)nc1N1CCN(c2ccccc2)CC1	binding	competition with immobilised ligand	1 µM	100
